L major viab: Leishmania major promastigote growth inhibition | Leishmania major promastigotes, resazurin fluorescence viability | inhibition, % at 10 µM | 9% of 200,000 active;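 also: promastigotes grown with compound for 44 hours at 28 °C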
Avidin fluor: avidin bead compound fluorescence profile; fluorescence (KMESF) at 10 µM; AID 1775; Avidin beads, compound fluorescence 488/530 nm, flow cytometry; hits give high values; 0.38% of 220,000 active; in the data active = fluorescence above about 47
GSH fluor: compound fluoresces at 488/530 nm on GSH beads; fluorescence (KMESF) at 10 µM; GSH beads flow cytometry, compound fluorescence 488/530 nm; hits give high values; 0.25% of 190,000 active; in the data active = fluorescence above about 89;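 also: glutathione beads carrying GST-tagged Bcl family fusion proteins plus one bare bead set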
ABCB1 block: inhibitors of human ABCB1 transporter, ABCG2 counter-screen. P08183. CCRF-Adr cells, JC-1 efflux, flow cytometry. inhibition, % at 6.6 µM. 0.067% of 190,000 active; in the data active = inhibition above about 40%;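 also: higher value means more JC-1 retained so stronger ABCB1 efflux block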
PKD1 kinase inh: inhibitors of human PKD1 kinase; PKD1 kinase fluorescence polarization assay; 0.056% of 200,000 active; inhibition, % (no concentration beside the values); Q15139
ABCG2 block: blocks JC-1 efflux by human ABCG2 transporter. inhibition, % at 6.6 µM. Q9UNQ0. IgMXP3 cells, flow cytometry. 0.1% of 190,000 active;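 active = inhibition above 80%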
Target sequence (Q9UNQ0 whole entry, looked up): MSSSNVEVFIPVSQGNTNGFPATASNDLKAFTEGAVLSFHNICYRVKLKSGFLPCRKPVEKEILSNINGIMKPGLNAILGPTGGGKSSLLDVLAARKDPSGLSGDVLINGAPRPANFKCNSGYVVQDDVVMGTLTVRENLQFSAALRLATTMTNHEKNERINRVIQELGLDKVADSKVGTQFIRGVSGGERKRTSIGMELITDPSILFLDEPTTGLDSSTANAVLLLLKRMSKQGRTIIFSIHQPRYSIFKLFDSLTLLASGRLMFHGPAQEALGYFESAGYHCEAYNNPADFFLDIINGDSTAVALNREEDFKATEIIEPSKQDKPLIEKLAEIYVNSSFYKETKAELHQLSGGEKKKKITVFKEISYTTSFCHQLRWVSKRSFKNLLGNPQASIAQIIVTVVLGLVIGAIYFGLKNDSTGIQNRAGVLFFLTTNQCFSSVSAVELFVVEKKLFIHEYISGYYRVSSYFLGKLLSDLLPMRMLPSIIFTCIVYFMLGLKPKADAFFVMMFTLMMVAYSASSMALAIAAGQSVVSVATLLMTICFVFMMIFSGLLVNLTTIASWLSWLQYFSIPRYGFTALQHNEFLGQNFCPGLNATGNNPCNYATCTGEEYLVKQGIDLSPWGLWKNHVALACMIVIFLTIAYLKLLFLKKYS
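Test system: IgMXP3 cells (ABCG2) mixed with DDAO far-red-labelled CCRF-Adr cells (ABCB1). Reagent: JC-1 transporter substrate. Compound dosing: single test compound dose, 6.6 µM final. Times: 10 min compound exposure, 25 °C. Detection: flow cytometry of retained JC-1 fluorescence. Read-out basis: efflux inhibition in percent versus controls. Controls: nicardipine and DMSO wells.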
Lmaj promast 1uM: inhibitors of Leishmania major promastigote growth, repeat at 1 uM; shares compounds with L major viab; L. major promastigote growth, resazurin fluorescence, 48 h; inhibition, % at 1 µM; 13% of 1,100 active;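 active = inhibition above about 50% in both repeat tests, limit read from the data; inconclusive = one repeat under the set limit, the other over it; inactive = both repeats under the set limit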
Hits are given with their value; n = inactive; u = inconclusive; x = no result shown. Many of the other results were omitted from the sample, so hits are more common in it than they were. Rule as the data show it, unless noted: active = inhibition above about 50%; inactive = the rest.

SMILES	L major viab	Avidin fluor	GSH fluor	ABCB1 block	PKD1 kinase inh	ABCG2 block	Lmaj promast 1uM
COc1ccc(CN(C(=S)Nc2ccccc2)C2CC(=O)N(c3ccc(Cl)cc3)C2=O)cc1 (stereo not given)	99	n	n	n	n	n	n
CN(C)CC/C=C1\c2cc(F)ccc2CSc2ccccc21	71.6	n	n	n	n	n	n
O=S(=O)(NC1CCCCC1)c1ccc(Cl)nc1	n	n	n	n	n	n	x
CC(C)C(NS(=O)(=O)c1cccc2nsnc12)C(=O)Nc1nc2ccc(Cl)cc2s1 (stereo not given)	90	n	n	n	n	n	n
O=[N+]([O-])c1ccc2c(c1)c(-c1ccccc1)nc1nncn12	56	n	n	n	n	n	n
CC(=O)OC(/C(O)=C(\C#N)c1nc2ccccc2[nH]1)c1ccccc1 (stereo not given)	n	n	n	n	n	n	x
COc1cc(-c2c(C#N)c(N)nc(SCc3ccncc3)c2C#N)cc(OC)c1OC	98	n	n	n	n	n	61
CCC(C)NC(=O)CNC(=S)N(Cc1ccccc1)Cc1cccnc1 (stereo not given)	75	n	n	n	n	n	n
COc1ccc(-c2nnc(SCc3csc(N)n3)n2C)cc1	n	n	n	n	n	n	x
c1ccc(-n2c(SCc3nc(-c4cccs4)no3)nnc2-c2ccco2)cc1	n	n	n	n	n	n	x
COc1ccc(OC)c(-c2nc(CN3CCCCC3c3cccnc3)c(C)o2)c1 (stereo not given)	n	n	n	n	n	n	x
O=Nc1c2cc(-c3ccccc3)[nH]nc-2c2ccccc12	65	n	n	n	n	n	54
O=C(NC(CO)C(O)c1ccc([N+](=O)[O-])cc1)C(Cl)Cl (stereo not given)	n	n	n	n	n	n	x
CN(c1ccccc1)S(=O)(=O)c1cccc(C(=O)Nc2nn[nH]n2)c1	x	n	x	x	x	x	x
O=c1c(Cc2ccc(F)cc2)c(O)ccn1CCCn1ccnc1	n	n	n	n	n	n	x
Cc1cc(C)c(C(=O)/C=C/c2ccc3c(c2)OCO3)c(=O)[nH]1	n	n	n	n	n	n	x
C/C(=N\NC(=O)CN(c1ccccc1Br)S(C)(=O)=O)c1cccs1	n	n	n	n	n	n	x
Cc1cc(Cl)ccc1OCc1cn2cccnc2n1	n	n	n	n	n	n	x
Nc1ccc(-c2nc3ccc(-c4nc5ccccc5o4)cc3[nH]2)cc1	76	n	n	n	n	n	n
COc1cccc(N(C(=O)Cn2nnc(-c3ccc(C)cc3)n2)C(C(=O)NC(C)(C)C)c2c[nH]c3ccccc23)c1 (stereo not given)	n	n	n	n	n	n	x
COC(=O)C1=C(O)/C(=C\c2ccc(CNS(=O)(=O)c3ccccc3)o2)N=C1C	n	n	n	n	n	n	x
NC(=O)Nn1c(CCC(=O)O)ccc1-c1ccc(F)cc1	n	n	n	n	n	n	x
c1cc2c(cc1C1CCCCC1)c1c3n2CCCNC3CCC1 (stereo not given)	100.4	n	n	n	n	n	n
CCOC(=O)c1sc(NC(=O)CCN2CCC(C)CC2)c(C(=O)OCC)c1C	n	n	n	n	n	n	x
CC(C)OC(=O)CSc1nnc2c(n1)[nH]c1ccc(F)cc12	n	n	n	n	n	n	x
SMILES	L major viab	Avidin fluor	GSH fluor	ABCB1 block	PKD1 kinase inh	ABCG2 block	Lmaj promast 1uM
COc1ccc(NC(=O)c2sccc2SCc2cccc(C(F)(F)F)c2)cc1	99.7	n	n	n	n	n	n
CCC(=O)N(NC1=NS(=O)(=O)c2ccccc21)S(=O)(=O)c1ccc(C)cc1	n	n	n	n	n	n	x
C/C(N)=C(/C#N)C(=O)CSc1nnc(Nc2ccccc2C)s1	n	n	n	n	n	n	x
CCOC(=O)c1cnn(-c2nc(SC)nc3sc4c(c23)CCCC4)c1N	59.7	n	n	n	n	n	n
COC(=O)C(CC(=O)c1ccc(Br)cc1)n1ccnc1 (stereo not given)	79	n	n	n	n	n	n
CCCCC(CC)CNC(=O)C(Cc1ccccc1)NS(=O)(=O)c1ccc2c(c1)CCC(=O)N2 (stereo not given)	n	n	n	n	n	n	x
COc1cc(/C=C/C(=O)O)cc(S(=O)(=O)Nc2ccccc2Cl)c1OC	n	n	n	n	n	n	x
COC(=O)CSc1cc([N+](=O)[O-])cc2c1c(C1OCCO1)nn2-c1ccccc1	n	n	n	n	n	n	x
COC(=O)C[N+](C)(C)CC#Cc1ccccc1	53	n	n	n	n	n	n
CC(C)Cc1nc2ccccc2n1CCc1ccccc1	56	n	n	n	n	n	n
O=C(CCN1CCCCC1)Nc1cccc(Cl)c1	n	n	n	n	n	n	x
Cc1nc2ccc(Cl)cc2c(-c2ccccc2)c1CC(=O)O	54	n	n	n	n	n	n
Nc1ccc2nc(SCc3ccc([N+](=O)[O-])cc3)sc2c1	68.6	n	n	n	n	n	n
Nc1c(C(O)(C(F)(F)F)C(F)(F)F)cc(C(O)(C(F)(F)F)C(F)(F)F)c2ccccc12	100.2	n	n	n	n	n	n
CC1=Nc2ccccc2/C1=C/c1sc(=N)n(-c2nccs2)c1O	100	n	n	n	n	n	n
CCc1ccc(N2CCN(C(=O)N3CCOCC3)CC2)cc1	n	n	n	n	n	n	x
Cc1ccc2nc(-c3ccc(NC(=S)NC(=O)C(C)C)cc3)sc2c1	n	n	n	n	n	n	x
CC(=O)NN1C(=O)/C(=C/c2ccc(C(C)C)cc2)SC1=S	n	n	n	n	n	n	x
CC1=C(C(=O)N2CCN(c3cc(C)ccc3C)CC2)C2(CCC(C)CC2)OC1=O (stereo not given)	n	n	n	n	n	n	x
CC(C)OC(=O)CSc1nnc(-c2cnccn2)n1-c1ccccc1	n	n	n	n	n	n	x
O=[N+]([O-])c1ccc(-c2nc(-c3cccs3)c(-c3cccs3)[nH]2)cc1	92	n	n	n	n	n	55
CC(C)CCC(C)N=Cc1c(O)n(Cc2ccccc2)c(=O)c2ccccc12 (stereo not given)	62	n	n	n	n	n	n
Cn1c(=O)cc(OCC(=O)N2CCCc3ccccc32)c2ccccc21	n	n	n	n	n	n	x
COC(=O)CN1C(c2ccc(Cl)cc2)=Nc2ccc(Cl)cc2C1c1ccccc1 (stereo not given)	64.8	n	n	n	n	n	n
CC(C)COC(=O)C(C#N)c1nc2ccccc2nc1N1CCN(Cc2ccc3c(c2)OCO3)CC1 (stereo not given)	n	n	n	n	n	n	x
SMILES	L major viab	Avidin fluor	GSH fluor	ABCB1 block	PKD1 kinase inh	ABCG2 block	Lmaj promast 1uM
COc1ccc(/C=N/NC(N)=S)cc1	x	n	x	x	x	x	x
CC12COC3(P(=O)(c4ccccc4)c4ccccc4)CC1CCC23CP(=O)(c1ccccc1)c1ccccc1 (stereo not given)	62	n	n	n	n	n	n
CCOC(=O)c1c(C)[nH]c(N=Nc2ccccc2C)c1C	72	n	n	n	n	n	n
CCN(CC)CCOC(=O)C12CC3CC(CC(C3)C1)C2	97	n	n	n	n	n	n
O=C(CSc1nc2ccccc2c(=O)n1CCCN1CCOCC1)NC12CC3CC(CC(C3)C1)C2	n	n	n	n	n	n	x
O=C(Nc1ccc(N2CCCCC2)cc1)c1ccc2ccccc2n1	n	n	n	n	n	n	x

Screening data as filed in PubChem BioAssay.
